Experimental data reported in ChEMBL document CHEMBL3244395, “Antimycotic imidazoles. 2. Synthesis and antifungal properties of esters of 1-[2-hydroxy(mercapto)-2-phenylethyl]-1H-imidazoles” (J Med Chem, 1978).
Activity calls are given as the source filed them. No cut-off for these calls is given here.

Columns and labels:
Epidermophyton floccosum = test: Antifungal activity against Epidermophyton floccosum assessed as lowest concentration required for total inhibition broth dilution assay; type: functional; conditions: read-out: MIC100
Method in brief: (§1)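 Broth dilution against dermatophytes, C. albicans ATCC 10231 and 14053, and C. neoformans. The end point is the lowest concentration with total inhibition. "<" marks the lowest level tested, and ">" marks partial growth at that dilution.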

[1] = Lipophilic-hydrophilic balance, Rm of the compound assessed as change in compound Rm to miconazole Rm by reverse-phase TLC method; type: physicochemical; conditions: silicone oil-impregnated silica gel, MeCN-H2O-AcOH
[2] = system: Erysipelothrix rhusiopathiae; test: Antibacterial activity against Erysipelothrix insidiosa ATCC 19414 assessed as lowest concentration required for total inhibition by broth microdilution assay; type: functional; conditions: for MIC: read-out: MIC100
Method in brief: (§2)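 Broth microdilution against the listed ATCC […] strains. The value is the lowest concentration giving total inhibition. "<" marks the lowest level tested, and ">" marks partial growth at that dilution.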

Staphylococcus aureus = test: Antibacterial activity against Staphylococcus aureus ATCC 12600 assessed as lowest concentration required for total inhibition by broth microdilution assay; type: functional; conditions: for MIC: read-out: MIC100; method in brief: as §2
Nannizzia gypsea = test: Antifungal activity against Microsporum gypseum assessed as lowest concentration required for total inhibition broth dilution assay; type: functional; conditions: read-out: MIC100; method in brief: as §1
Enterococcus faecalis = test: Antibacterial activity against Streptococcus faecalis ATCC 14506 assessed as lowest concentration required for total inhibition by broth microdilution assay; type: functional; conditions: for MIC: read-out: MIC100; method in brief: as §2
Candida albicans [3] = test: Antifungal activity against Candida albicans ATCC 10231 assessed as lowest concentration required for total inhibition by broth dilution assay; type: functional; conditions: read-out: MIC100; method in brief: as §1
Candida albicans [4] = test: Antifungal activity against Candida albicans ATCC 14053 assessed as lowest concentration required for total inhibition by broth dilution assay; type: functional; conditions: read-out: MIC100; method in brief: as §1
Cryptococcus neoformans = test: Antifungal activity against Cryptococcus neoformans assessed as lowest concentration required for total inhibition by broth dilution assay; type: functional; conditions: read-out: MIC100; method in brief: as §1
Pasteurella multocida = test: Antibacterial activity against Pasteurella multocida ATCC 19427 assessed as lowest concentration required for total inhibition by broth microdilution assay; type: functional; conditions: for MIC: read-out: MIC100; method in brief: as §2
Cutibacterium acnes = test: Antibacterial activity against Corynebacterium acnes ATCC 11828 assessed as lowest concentration required for total inhibition by broth microdilution assay; type: functional; conditions: for MIC: read-out: MIC100; method in brief: as §2
[5] = system: Trichophyton mentagrophytes; test: Antifungal activity against Trichophyton mentagrophytes assessed as lowest concentration required for total inhibition broth dilution assay; type: functional; conditions: read-out: MIC100; method in brief: as §1
Candida albicans [6] = test: Antifungal activity against Candida albicans in mouse vaginal infection model compound applied intravaginally as 2% formulation in an aqueous propylene glycol cream for 4 days bid; type: functional, organism-based; conditions: Vagina
Method in brief: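 Mice with vaginal C. albicans infection, following Wildfeuer's method. The compound was applied intravaginally as a 2% formulation in an aqueous propylene glycol cream, twice daily for 4 days. Read-out was animals cured over total number infected.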

Molecule	MIC (Epidermophyton floccosum)	deltaRm [1]	MIC [2]	MIC (Staphylococcus aureus)	MIC (Nannizzia gypsea)	MIC (Enterococcus faecalis)	MIC (Candida albicans [3])	MIC (Candida albicans [4])	MIC (Cryptococcus neoformans)	MIC (Pasteurella multocida)	MIC (Cutibacterium acnes)	MIC [5]	Activity (Candida albicans [6])	MIC100 [2]	MIC100 (Staphylococcus aureus)	MIC100 (Enterococcus faecalis)	MIC100 (Pasteurella multocida)	MIC100 (Cutibacterium acnes)
CC(C)(C)SC(=O)SC(Cn1ccnc1)c1ccc(Cl)cc1Cl.O=[N+]([O-])O (stereo unspecified)	< 0.1 µg/mL	0.05	100 µg/mL	3 µg/mL	10 µg/mL	10 µg/mL	30 µg/mL	30 µg/mL	3 µg/mL	1 µg/mL	100 µg/mL	3 µg/mL	–	–	–	–	–	–
CCCOC(=S)SC(Cn1ccnc1)c1ccc(Cl)cc1Cl.O=[N+]([O-])O (stereo unspecified)	< 0.1 µg/mL	-0.03	–	–	10 µg/mL	–	100 µg/mL	30 µg/mL	< 0.3 µg/mL	–	–	10 µg/mL	Active	–	–	–	–	–
O=C(SC(Cn1ccnc1)c1ccc(Cl)cc1Cl)c1ccccc1Cl.O=[N+]([O-])O (stereo unspecified)	< 0.1 µg/mL	-0.35	100 µg/mL	10 µg/mL	10 µg/mL	30 µg/mL	30 µg/mL	30 µg/mL	< 1 µg/mL	1 µg/mL	> 100 µg/mL	10 µg/mL	–	–	–	–	–	–
CCCCCCCCOC(=S)SC(Cn1ccnc1)c1ccc(Cl)cc1Cl.O=[N+]([O-])O (stereo unspecified)	1 µg/mL	1.23	30 µg/mL	> 100 µg/mL	30 µg/mL	1 µg/mL	100 µg/mL	100 µg/mL	< 1 µg/mL	1 µg/mL	100 µg/mL	30 µg/mL	–	–	–	–	–	–
O=C(O)C(=O)O.S=C(OCc1ccccc1)SC(Cn1ccnc1)c1ccc(Cl)cc1Cl (stereo unspecified)	< 0.1 µg/mL	-0.21	–	–	10 µg/mL	–	30 µg/mL	10 µg/mL	< 0.3 µg/mL	–	–	1 µg/mL	–	–	–	–	–	–
CCCCCOC(=S)SC(Cn1ccnc1)c1ccc(Cl)cc1.O=C(O)C(=O)O (stereo unspecified)	0.3 µg/mL	0.22	–	–	3 µg/mL	–	30 µg/mL	30 µg/mL	3 µg/mL	–	–	10 µg/mL	–	–	–	–	–	–
O=C(Cc1ccc(Cl)cc1)OC(Cn1ccnc1)c1ccc(Cl)cc1Cl.O=[N+]([O-])O (stereo unspecified)	< 0.1 µg/mL	-0.41	–	–	100 µg/mL	–	100 µg/mL	100 µg/mL	3 µg/mL	–	–	30 µg/mL	–	–	–	–	–	–
CCCCCCOC(=O)OC(Cn1ccnc1)c1ccc(Cl)cc1Cl.O=[N+]([O-])O (stereo unspecified)	< 0.3 µg/mL	-0.17	–	–	30 µg/mL	–	100 µg/mL	100 µg/mL	30 µg/mL	–	–	30 µg/mL	–	–	–	–	–	–
CCCCCC(=O)SC(Cn1ccnc1)c1ccc(Cl)cc1Cl.O=[N+]([O-])O (stereo unspecified)	< 0.1 µg/mL	-0.05	–	–	30 µg/mL	–	100 µg/mL	30 µg/mL	1 µg/mL	–	–	30 µg/mL	inactive	–	–	–	–	–
O=C(Cc1ccc(F)cc1)SC(Cn1ccnc1)c1ccc(Cl)cc1Cl.O=[N+]([O-])O (stereo unspecified)	< 0.1 µg/mL	–	–	–	30 µg/mL	–	100 µg/mL	100 µg/mL	< 1 µg/mL	–	–	30 µg/mL	–	–	–	–	–	–
CC(C)COC(=S)SC(Cn1ccnc1)c1ccc(Cl)cc1Cl.O=[N+]([O-])O (stereo unspecified)	< 0.1 µg/mL	0.17	–	–	3 µg/mL	–	30 µg/mL	10 µg/mL	< 0.3 µg/mL	–	–	3 µg/mL	–	–	–	–	–	–
O=C(OC(Cn1ccnc1)c1ccc(Cl)cc1Cl)c1ccc(Cl)cc1.O=[N+]([O-])O (stereo unspecified)	< 0.1 µg/mL	-0.39	–	–	100 µg/mL	–	300 µg/mL	300 µg/mL	3 µg/mL	–	–	30 µg/mL	inactive	–	–	–	–	–
CC(C)(C)c1ccc(C(=O)OC(Cn2ccnc2)c2ccc(Cl)cc2Cl)cc1.O=C(O)C(=O)O (stereo unspecified)	1 µg/mL	0.16	–	–	10 µg/mL	–	10 µg/mL	10 µg/mL	3 µg/mL	–	–	10 µg/mL	–	–	–	–	–	–
O=C(OC(Cn1ccnc1)c1ccc(Cl)cc1Cl)c1ccc(Cl)cc1Cl.O=[N+]([O-])O (stereo unspecified)	< 0.1 µg/mL	-0.24	–	–	30 µg/mL	–	300 µg/mL	300 µg/mL	3 µg/mL	–	–	30 µg/mL	–	–	–	–	–	–
CCCCCCCC(=O)OC(Cn1ccnc1)c1ccc(Cl)cc1Cl.O=[N+]([O-])O (stereo unspecified)	< 0.1 µg/mL	0.1	–	–	10 µg/mL	–	30 µg/mL	30 µg/mL	< 1 µg/mL	–	–	10 µg/mL	inactive	–	–	–	–	–
CCCCCCCCCCCC(=O)OC(Cn1ccnc1)c1ccc(Cl)cc1Cl.O=[N+]([O-])O (stereo unspecified)	1 µg/mL	1.1	10 µg/mL	10 µg/mL	> 100 µg/mL	100 µg/mL	> 300 µg/mL	> 300 µg/mL	< 1 µg/mL	1 µg/mL	> 100 µg/mL	> 100 µg/mL	–	–	–	–	–	–

Molecule	MIC (Epidermophyton floccosum)	deltaRm [1]	MIC [2]	MIC (Staphylococcus aureus)	MIC (Nannizzia gypsea)	MIC (Enterococcus faecalis)	MIC (Candida albicans [3])	MIC (Candida albicans [4])	MIC (Cryptococcus neoformans)	MIC (Pasteurella multocida)	MIC (Cutibacterium acnes)	MIC [5]	Activity (Candida albicans [6])	MIC100 [2]	MIC100 (Staphylococcus aureus)	MIC100 (Enterococcus faecalis)	MIC100 (Pasteurella multocida)	MIC100 (Cutibacterium acnes)
O=[N+]([O-])O.S=C(OC1CCCCC1)SC(Cn1ccnc1)c1ccc(Cl)cc1Cl (stereo unspecified)	< 0.1 µg/mL	0.43	–	–	3 µg/mL	–	3 µg/mL	3 µg/mL	< 1 µg/mL	–	–	3 µg/mL	–	–	–	–	–	–
O=C(Cc1ccc(Cl)cc1)SC(Cn1ccnc1)c1ccc(Cl)cc1Cl.O=[N+]([O-])O (stereo unspecified)	< 0.1 µg/mL	–	–	–	> 30 µg/mL	–	100 µg/mL	100 µg/mL	< 1 µg/mL	–	–	30 µg/mL	–	–	–	–	–	–
CCCCCCCCOC(=O)OC(Cn1ccnc1)c1ccc(Cl)cc1Cl.O=[N+]([O-])O (stereo unspecified)	< 0.1 µg/mL	0.4	–	–	10 µg/mL	–	300 µg/mL	30 µg/mL	3 µg/mL	–	–	10 µg/mL	–	–	–	–	–	–
O=C(Sc1ccccc1)SC(Cn1ccnc1)c1ccc(Cl)cc1Cl.O=[N+]([O-])O (stereo unspecified)	< 0.1 µg/mL	-0.02	100 µg/mL	10 µg/mL	3 µg/mL	30 µg/mL	100 µg/mL	100 µg/mL	< 1 µg/mL	3 µg/mL	> 100 µg/mL	10 µg/mL	–	–	–	–	–	–
CCCSC(=O)OC(Cn1ccnc1)c1ccc(Cl)cc1Cl.O=C(O)C(=O)O (stereo unspecified)	< 0.1 µg/mL	–	–	–	30 µg/mL	–	300 µg/mL	300 µg/mL	3 µg/mL	–	–	30 µg/mL	–	–	–	–	–	–
O=C(/C=C/c1ccc(Cl)cc1)OC(Cn1ccnc1)c1ccc(Cl)cc1Cl.O=[N+]([O-])O (stereo unspecified)	< 0.1 µg/mL	–	–	–	10 µg/mL	–	> 300 µg/mL	> 300 µg/mL	< 1 µg/mL	–	–	10 µg/mL	–	–	–	–	–	–
Cc1ccc(C(=O)SC(Cn2ccnc2)c2ccc(Cl)cc2Cl)cc1.O=[N+]([O-])O (stereo unspecified)	< 0.1 µg/mL	-0.09	–	–	30 µg/mL	–	10 µg/mL	10 µg/mL	< 1 µg/mL	–	–	10 µg/mL	–	–	–	–	–	–
CC(C)OC(=S)SC(Cn1ccnc1)c1ccc(Cl)cc1Cl.O=[N+]([O-])O (stereo unspecified)	< 0.1 µg/mL	-0.14	–	–	10 µg/mL	–	100 µg/mL	30 µg/mL	< 0.3 µg/mL	–	–	10 µg/mL	–	–	–	–	–	–
GENTAMICIN	–	–	–	–	–	–	–	–	–	–	–	–	–	30 µg/mL	1 µg/mL	30 µg/mL	< 0.1 µg/mL	1 µg/mL
O=C(Cc1ccccc1)SC(Cn1ccnc1)c1ccc(Cl)cc1Cl.O=[N+]([O-])O (stereo unspecified)	< 0.1 µg/mL	-0.43	–	–	30 µg/mL	–	100 µg/mL	100 µg/mL	< 1 µg/mL	–	–	30 µg/mL	–	–	–	–	–	–
CC(=O)SC(Cn1ccnc1)c1ccc(Cl)cc1Cl.O=[N+]([O-])O (stereo unspecified)	1 µg/mL	–	–	–	100 µg/mL	–	300 µg/mL	300 µg/mL	10 µg/mL	–	–	100 µg/mL	–	–	–	–	–	–
CCCCCOC(=S)SC(Cn1ccnc1)c1ccc(Cl)cc1Cl.O=[N+]([O-])O (stereo unspecified)	< 0.1 µg/mL	0.37	100 µg/mL	3 µg/mL	3 µg/mL	10 µg/mL	3 µg/mL	3 µg/mL	< 1 µg/mL	1 µg/mL	> 100 µg/mL	3 µg/mL	–	–	–	–	–	–
CCCCCCC(=O)OC(Cn1ccnc1)c1ccc(Cl)cc1Cl.O=[N+]([O-])O (stereo unspecified)	< 0.1 µg/mL	-0.16	–	–	30 µg/mL	–	100 µg/mL	100 µg/mL	3 µg/mL	–	–	30 µg/mL	–	–	–	–	–	–
CCCCOC(=O)SC(Cn1ccnc1)c1ccc(Cl)cc1Cl.O=[N+]([O-])O (stereo unspecified)	< 0.1 µg/mL	-0.14	–	–	30 µg/mL	–	30 µg/mL	30 µg/mL	< 0.3 µg/mL	–	–	10 µg/mL	–	–	–	–	–	–
O=C(/C=C/c1ccccc1)SC(Cn1ccnc1)c1ccc(Cl)cc1Cl.O=[N+]([O-])O (stereo unspecified)	< 0.1 µg/mL	-0.08	–	–	30 µg/mL	–	10 µg/mL	10 µg/mL	< 1 µg/mL	–	–	10 µg/mL	–	–	–	–	–	–
CCCCCCCCOC(=O)SC(Cn1ccnc1)c1ccc(Cl)cc1Cl.O=[N+]([O-])O (stereo unspecified)	< 0.1 µg/mL	0.82	10 µg/mL	1 µg/mL	30 µg/mL	30 µg/mL	> 300 µg/mL	> 300 µg/mL	< 1 µg/mL	1 µg/mL	100 µg/mL	10 µg/mL	–	–	–	–	–	–
